Screening results (PubChem)
The list is not random: actives were taken first. Their share in the collection is about 0.97%.
Beta2AR agonist – beta2AR agonists driving receptor internalization, primary screen, cell-based, FAP fluorogen, flow cytometry; Am2.2-beta2AR cells; response, % (concentration not given with the values); 0.43% of 340,000 active; Beta-2 adrenergic receptor (Homo sapiens), P07550;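 active = response above a set limit, near 3 SD of response in nonfluorescent compounds, cut at about 42% in these data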
TNF death inh – inhibitors of TNF-alpha triggered necroptosis, primary screen, cell-based, Jurkat FADD-/-, single concentration; Jurkat FADD-/- TNF necroptosis rescue, ATP luminescence, 24 h; 0 = TNF only, 100 = no-TNF cells; 0.068% of 220,000 active; AID 463075, 2010; activation (protection from cell death), % at 10 µM;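 active = activation, meaning protection from cell death, of at least 50% relative to plate controls; inactive = activation below 50%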;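 also: necroptosis triggered by 40 ng/mL TNF-alpha added together with compound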
Dynein cargo inh – inhibitors of GR-EGFP nuclear translocation, primary screen, dynein cargo transport inhibitor project, imaging, high-content, 3617.4 mouse cells; test concentration mostly 20 µM; stimulated with dexamethasone, 1 µM; active compounds read low; z-score, hits read low; 0.47% of 220,000 active; AID 1381, 2008;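 active = plate z-score of nuclear minus cytoplasmic receptor signal below a set negative limit, without overly bright fluorescence or cell loss, cut at about -3.5 in these data, passing the limit was not always enough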;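 also: z-score of nuclear minus cytoplasmic ring GR-EGFP intensity difference per well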
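Also added – dexamethasone, 1.0 µM final · Buffer or medium – tet-free, stripped-serum medium · Schedule – induction 48 h, compound 1 h, agonist 30 min · Detection – formaldehyde fixation, Hoechst nuclear stain, 10x automated fluorescence imaging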
Mdm2 ligase inh – MDM2-luciferase reporter signal enhancers, primary screen, MDM2 E3 ligase inhibitor project, cell-based, luminescence, 1536-well; E3 ubiquitin-protein ligase Mdm2 (Homo sapiens), Q00987; cell-based MDM2 ubiquitination luciferase reporter, 2 h; 0 = plate control, 100 = twice control, blank-subtracted; signal enhancement, % at 5 µM; 0.11% of 210,000 active; AID 1230, 2008;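 active = signal enhancement of 30% or more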;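 also: luminescence tracks abundance of the self-degrading MDM2-luciferase fusion protein; higher signal means inhibition of MDM2 E3 ligase activity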
Target sequence (Q00987 whole entry, looked up, the tested form may be a part): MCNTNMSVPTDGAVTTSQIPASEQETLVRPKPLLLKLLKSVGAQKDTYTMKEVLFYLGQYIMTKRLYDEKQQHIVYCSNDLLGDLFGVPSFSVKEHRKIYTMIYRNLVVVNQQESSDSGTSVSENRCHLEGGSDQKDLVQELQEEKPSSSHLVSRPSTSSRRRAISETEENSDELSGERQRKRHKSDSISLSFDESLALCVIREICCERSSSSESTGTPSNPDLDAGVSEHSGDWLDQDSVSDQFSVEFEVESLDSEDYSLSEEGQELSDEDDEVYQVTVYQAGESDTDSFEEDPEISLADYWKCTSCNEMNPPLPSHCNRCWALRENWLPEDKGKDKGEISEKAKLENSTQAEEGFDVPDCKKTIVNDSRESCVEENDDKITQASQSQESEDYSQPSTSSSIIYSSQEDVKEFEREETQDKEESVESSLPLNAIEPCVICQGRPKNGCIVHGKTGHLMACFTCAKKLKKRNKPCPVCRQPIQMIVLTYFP
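Assay system: stable mammalian line carrying autodegrading MDM2–luciferase fusion reporter; Input: 2000 cells in each well; Compound dosing: single-point 5 µM; Schedule: 2 h compound exposure at 37 °C; Signal: SteadyLite luciferase luminescence after 15 min room-temperature reagent incubation; Evaluation: % luminescence enhancement versus blank-corrected plate control mean; Benchmarks: plate controls and plate blanks.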
L929 necroptosis – inhibitors of zVAD-triggered necroptosis, primary screen, L929 cells | 0.38% of 220,000 active | viability rescue, % at 10 µM | L929 zVAD necroptosis rescue, ATP luminescence, 24 h; with zVAD 60 µM;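 active = activation, scaled between plate controls, above about 75%, limit read from the data; inactive = activation under that limit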
B2AR ag CP1 – beta2AR agonists via receptor internalization, confirmation, cell-based, FAP fluorogen, flow cytometry, single point, cherry pick 1 | 25% of 1,100 active | percent response (surface receptor), % at 10 µM | Am2.2-beta2AR cells, FAP surface receptor; active compounds read low | shares compounds with Beta2AR agonist | AID 540358, 2011;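 active = surface receptor percent response at or below 58%, roughly 3 SD from nonfluorescent compounds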
B2AR FAP counter – counter-screen for beta-2AR agonists: fluorescence in Am2.2 cells; shares compounds with Beta2AR agonist; FAP fluorogen flow cytometry, fluorescence counterscreen; active compounds read low; calls only at 10 µM; 1,100 tested, under 10 active; AID 588765;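 active = percent response below a set limit in fluorescence channel 1 and below 50% in channel 8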
Hits are given with their value.

`CCS(=O)(=O)c1ncc(Cl)c(C(=O)Nc2ccc(S(=O)(=O)N3CCCC(C)C3)cc2)n1` (stereo unspecified) gave Beta2AR agonist 46.7, B2AR ag CP1 inactive and B2AR FAP counter inactive.
Screening O=C(CSCc1cccc(Br)c1)N=Nc1c(O)[nH]c2ccccc12 returned Beta2AR agonist inactive, TNF death inh inactive, Dynein cargo inh inactive, Mdm2 ligase inh inactive and L929 necroptosis inactive.
O=C(N/C(=C\c1ccc([N+](=O)[O-])cc1)C(=O)N1CCOCC1)c1ccccc1 was read as Beta2AR agonist inactive, TNF death inh inactive, Dynein cargo inh inactive, Mdm2 ligase inh inactive and L929 necroptosis inactive.
For CN(C)CCCN(C(=O)c1ccc(Br)s1)c1nc2cc3c(cc2s1)OCCO3 the results were Beta2AR agonist inactive.
For CO[C@H]1CC[C@@]2(C)[C@@H](CC[C@@H]3[C@@H]2CC[C@@]2(C)[C@H]3C[C@H](C(=O)O)O[C@]23CCCO3)C1 the results were Beta2AR agonist inactive.
For CCOc1ccc2oc(C(=O)NCC(C)(C)CN(C)C)c(C)c2c1 the results were Beta2AR agonist 55.4, TNF death inh inactive, Dynein cargo inh inactive, Mdm2 ligase inh inactive, L929 necroptosis inactive, B2AR ag CP1 inactive and B2AR FAP counter inactive.
O=C(COC(=O)/C=C/c1ccc(Cl)cc1)NC1CC1 was read as Beta2AR agonist inactive.
COCc1ccc(-c2c(-c3ccccc3OC)sc3cc4c(cc23)OCO4)cc1 was read as Beta2AR agonist inactive.
Screening CCCCCCCCCCOC(=O)Cn1c(COc2ccc(OC)cc2)[n+](C)c2ccccc21 returned Beta2AR agonist inactive, B2AR ag CP1 inactive and B2AR FAP counter inactive.
For O=C(/C=C/c1ccc(OCCCF)cc1)N1CCN(Cc2ccccc2)CC1 the results were Beta2AR agonist inactive.
COc1ccc(-c2nn(-c3ccccc3)cc2C(=O)Nc2nccs2)cc1 was read as Beta2AR agonist 42.9, TNF death inh inactive, Dynein cargo inh inactive, Mdm2 ligase inh inactive, L929 necroptosis inactive, B2AR ag CP1 inactive and B2AR FAP counter inactive.
Screening O=C(NC1(Cc2ccc(O)cc2)CCCCC1)c1ccccc1 returned Beta2AR agonist 42.9, B2AR ag CP1 41.0 and B2AR FAP counter inactive.
O=C(NCc1ccco1)c1ccc(Cn2c(=O)c3ccccc3n(Cc3cccc(Cl)c3)c2=O)cc1 was read as Beta2AR agonist inactive, TNF death inh inactive, Dynein cargo inh inactive, Mdm2 ligase inh inactive and L929 necroptosis inactive.
For CCN(CC)c1ccc(-c2nn3c(-c4ccccc4OC)nnc3s2)cc1 the results were Beta2AR agonist 42.1, TNF death inh inactive, Dynein cargo inh inactive, Mdm2 ligase inh inactive, L929 necroptosis inactive, B2AR ag CP1 inactive and B2AR FAP counter inactive.
`COc1ccc(S(=O)(=O)ON=C2CC(C)(C)N(C(C)=O)C(C)(C)C2)cc1` gave Beta2AR agonist inactive, TNF death inh inactive, Dynein cargo inh inactive, Mdm2 ligase inh inactive and L929 necroptosis inactive.
Screening COc1ccc(Cl)cc1NC(=O)CCN1CCN(Cc2ccccc2)CC1 returned Beta2AR agonist inactive.
Screening COc1ccc(S(=O)(=O)N2CCN(C(=O)c3ccc([N+](=O)[O-])o3)CC2)cc1 returned Beta2AR agonist inactive.
For O=C(CN1C(=O)C2C3CC(C(Br)C3Br)C2C1=O)N1CCOCC1 (stereo unspecified) the results were Beta2AR agonist inactive, TNF death inh inactive, Dynein cargo inh inactive, Mdm2 ligase inh inactive and L929 necroptosis inactive.
For Cc1ccc(C)c(NC2CCCCC2NS(=O)(=O)c2ccccc2)c1 (stereo unspecified) the results were Beta2AR agonist inactive.
`NC(=O)CC(NC(=O)Cc1ccc(Br)cc1)c1ccc(N2CCN(c3ccccn3)CC2)c([N+](=O)[O-])c1` (stereo unspecified) gave Beta2AR agonist 63.3, B2AR ag CP1 inactive and B2AR FAP counter inactive.
CC(NC(=O)C1CCN(S(=O)(=O)c2cccc3cccnc23)CC1)c1ccccc1 (stereo unspecified) was read as Beta2AR agonist inactive.
Screening O=C1ON=C(c2ccccc2)/C1=C/c1cccnc1 returned Beta2AR agonist inactive, TNF death inh inactive, Dynein cargo inh inactive, Mdm2 ligase inh inactive, L929 necroptosis inactive, B2AR ag CP1 inactive and B2AR FAP counter inactive.
Screening CN(C(=O)COC(=O)c1cc(S(=O)(=O)N(C)C)ccc1Cl)C1CCS(=O)(=O)C1 (stereo unspecified) returned Beta2AR agonist inactive.
For Cc1nc2ccc(S(=O)(=O)N3CCCCC3)cc2s1 the results were Beta2AR agonist inactive.
Clc1ccc(CSCCc2ccncc2)cc1 was read as Beta2AR agonist inactive, TNF death inh inactive, Dynein cargo inh inactive, Mdm2 ligase inh inactive and L929 necroptosis inactive.
Screening Fc1ccc(CNc2nc(-c3cccnc3)nc3ccccc23)cc1 returned Beta2AR agonist inactive, B2AR ag CP1 inactive and B2AR FAP counter inactive.
COc1ccc(C(CNC(=O)COc2ccccc2C)N2CCOCC2)cc1 (stereo unspecified) was read as Beta2AR agonist inactive.
`CC1=CC2=NC(=O)/C(=C\c3ccc(OC(=O)c4ccco4)cc3)C(=N)N2O1` gave Beta2AR agonist inactive, TNF death inh inactive, Dynein cargo inh inactive, Mdm2 ligase inh inactive and L929 necroptosis inactive.
For CC(=O)Nc1ccc(NC(=O)c2nc(S(=O)(=O)Cc3ccccc3)ncc2Cl)cc1 the results were Beta2AR agonist inactive.
FC(F)(F)c1ccccc1-n1ccnc1 was read as Beta2AR agonist inactive.
